Source: article PMC5472370 (ACS Omega, 2017)

Columns and labels:
mature BACE1 ectodomain [1] = target: T1, mature BACE1 ectodomain (Homo sapiens, UniProt P56817); assay: SPR binding to immobilized WT BACE1
Summary of the method: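 Mature ectodomain and a neutravidin reference were amine-coupled on CM7 chips; runs at 25 °C. Running buffers: HBS-N pH 7.4, or 10 mM NaOAc pH 4.5 with 150 mM NaCl; both with 0.05% Tween 20 and 5% DMSO. Injections 30 s at 30 µL/min, with DMSO correction over 2.5–6.5%. Screened at 0.25 mM in duplicate (forward and reverse order) against BACE1, neutravidin and a blank spot. Top 10% retested over 0.03–0.500 mM (8 points, 1.5-fold).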

mature BACE1 ectodomain [2] = target: T1, mature BACE1 ectodomain; assay: WaterLOGSY ligand-observed NMR binding; settings: 30-fold excess of ligand, performed once
Summary of the method: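 Ligand-observed NMR on 5 µM mature ectodomain with 0.15 mM ligand (1:30 protein/ligand, ligand from 100 mM DMSO-d6 stock) and D2O added. Recorded at 27 °C on a 600 MHz spectrometer with cryoprobe. Both 1D 1H and WaterLOGSY spectra acquired: 32K points, 14 ppm sweep width, 128 scans. Run at physiological pH, then repeated at acidic pH.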

BACE1 D32N mutant = BACE1 D32N mutant (Homo sapiens, UniProt P56817, D93N); assay: SPR binding to BACE1 D32N mutant; settings: BACE1 D32N catalytic-site mutant
Sequence of BACE1 D32N mutant (P56817 46-454 D93N): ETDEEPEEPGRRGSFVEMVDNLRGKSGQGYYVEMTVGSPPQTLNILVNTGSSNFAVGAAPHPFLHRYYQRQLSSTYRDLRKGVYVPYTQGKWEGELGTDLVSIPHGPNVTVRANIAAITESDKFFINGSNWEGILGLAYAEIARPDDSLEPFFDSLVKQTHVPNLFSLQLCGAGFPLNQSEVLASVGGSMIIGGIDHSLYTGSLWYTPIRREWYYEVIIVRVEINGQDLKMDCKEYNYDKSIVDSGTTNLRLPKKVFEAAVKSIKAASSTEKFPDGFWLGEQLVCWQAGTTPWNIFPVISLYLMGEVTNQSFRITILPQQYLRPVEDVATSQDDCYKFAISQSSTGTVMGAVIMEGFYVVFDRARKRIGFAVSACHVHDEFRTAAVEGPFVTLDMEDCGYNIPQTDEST
Summary of the method: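 Catalytic-site D32N ectodomain (residues −16 to 393, C-terminal His- plus StrepII-tag), expressed in and purified from E. coli. Amine-coupled to a CM7 chip and run under conditions similar to wild type: 25 °C, 30 s injections at 30 µL/min, DMSO solvent correction. Concentration series 0.03, 0.06, 0.13, 0.25 and 0.50 mM.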

mature BACE1 ectodomain [3] = target: T1, mature BACE1 ectodomain; assay: SPR competition with OM99-2; settings: binding before and after OM99-2 injection, pH 4.5
Summary of the method: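 Run at pH 4.5 on immobilized wild-type ectodomain: 10 mM NaOAc, 150 mM NaCl, 0.05% Tween 20, 5% DMSO, 25 °C. Fragments injected before and after an injection of the peptide inhibitor OM99-2; binding responses compared. Concentration series 0.03, 0.06, 0.13, 0.25 and 0.50 mM.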

T1 sequence (P56817 46-454 limits assumed): as the sequence (P56817 46-454 D93N) above, with N48D counted along it

Brc1cc2c(N3CCNCC3)nccn2c1 [Compound 10, 7-Bromo-1-piperazin-1-yl-pyrrolo[1,2-a]pyrazine]
SPR binding at pH 4.5 (mature BACE1 ectodomain [1]; WT BACE1, pH 4.5): nonspecific binding | WaterLOGSY signal at pH 7.5 (mature BACE1 ectodomain [2]): clear positive | SPR D32N binding (BACE1 D32N mutant): bound | SPR OM99-2 competition (mature BACE1 ectodomain [3]): bound

CN(C)c1nc(N2CCCC2)nc2ccccc12 [Compound 12, N,N-Dimethyl-2-pyrrolidin-1-yl-quinazolin-4-amine]
WaterLOGSY signal at pH 7.5 (mature BACE1 ectodomain [2]): clear positive | SPR D32N binding (BACE1 D32N mutant): bound | SPR OM99-2 competition (mature BACE1 ectodomain [3]): reduced binding

CC1(c2ccccc2)COCC(N)=N1 (centres unmarked) [Compound 14, 5-Methyl-5-phenyl-2,6-dihydro-1,4-oxazin-3-amine]
SPR binding to WT BACE1 (mature BACE1 ectodomain) (mature BACE1 ectodomain [1]; pH not stated): bound strongly | WaterLOGSY signal at pH 4.5 (mature BACE1 ectodomain [2]; pH 4.5): strong positive | SPR D32N binding (BACE1 D32N mutant): lost binding | SPR OM99-2 competition (mature BACE1 ectodomain [3]): drastically reduced
